Experiments:
NIH3T3/v-Src fibroblasts = test: Trypan blue exclusion viable cell counting; assay type: cell-based, mouse; conditions: 1 and 2.5 μM
Outline: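 Cells in culture treated once with increasing concentrations of test compound for 0–96 h. Harvested every 24 h, and viable cells counted by trypan blue exclusion under phase-contrast microscopy.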

U373MG cells = test: CyQuant cell proliferation assay; assay type: cell-based; conditions: Homo sapiens, U373 MG, 72 h, read-out: IC50 cell proliferation U373MG
Outline: (§1)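 CyQuant DNA-dye proliferation assay on cultured cells after 72 h exposure to test compound. Viability expressed relative to DMSO-treated control cells.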

U251MG cells [1] = test: Colony survival assay; assay type: cell-based, human; conditions: 1 μM, treated once
Outline: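 Cells seeded as single cells at 250 per well and treated once the next day with test compound (0–5 μM) for 72 h. Grown until large colonies were visible: 1 week for NIH3T3, 2 weeks for U251MG. Colonies stained with crystal violet for 4 h and counted.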

pStat1 = test: Immunoblotting, EGF-stimulated NIH3T3/hEGFR fibroblasts; assay type: cell-based, mouse; conditions: 5 μM pre-treatment
Outline: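 NIH3T3/hEGFR fibroblasts pretreated with or without 5 μM test compound for 3 h, then stimulated with 1 μg/ml EGF for 12 min. Whole-cell lysates, equal total protein, immunoblotted for pStat1/Stat1, pStat5/Stat5 and pErk1/2/Erk1/2.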

U251MG cells [2] = test: Immunofluorescence staining/confocal microscopy of mitosis; assay type: cell-based, human; conditions: 15 h treatment
Outline: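 U251MG cells on coverslips synchronised by double thymidine block (2 mM) and released for 9 h. Then given DMSO, 100 nM paclitaxel or 8 μM test compound for 15 h. Fixed in 4% paraformaldehyde, permeabilised with 0.1% digitonin and blocked in 0.2% BSA. Stained with anti-β-tubulin (1:350) and anti-MAP1B (1:300) for 1 h at room temperature, then fluorescent secondaries and DAPI; confocal imaging.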

G12 cells = test: Growth of glioma patient-derived xenograft cells in vitro; assay type: cell-based; conditions: Homo sapiens, read-out: inhibitory activity against G12 cell growth
G22 cells = test: 3D spheroid assay; assay type: cell-based, human; conditions: 5 μM, treated once
Stat3:Stat3 = Stat3:Stat3 (Mus musculus, UniProt P42227); test: Cell-free EMSA, nuclear extracts pre-incubated with compound, hSIE probe; assay type: biochemical
[3] = tested on: U251MG subcutaneous tumor xenografts; test: Subcutaneous glioma xenograft tumor growth; assay type: in vivo, mouse; conditions: 2 mg/kg, oral gavage, 33 days
Outline: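 Female athymic nude mice, 4 weeks old, injected subcutaneously in the left flank with 7.3 ×10^6 U251MG cells in PBS/matrigel. At 20 days (tumours 170–250 mm3), mice grouped by matched mean tumour size. Dosed 2 mg/kg by oral gavage in 1% DMSO vehicle, three times weekly, for 33 days. Caliper volumes (V = 0.52 × a2 × b) and body weights recorded; paired t test against vehicle.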

pErk1/2MAPK = test: Immunoblotting, U251MG glioma cells; assay type: cell-based, human; conditions: 5 μM
Outline: (§2)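 U251MG cells given 5 μM test compound for 0–24 h. Whole-cell lysates of equal total protein immunoblotted for pErk1/2, Erk1/2, pS-Akt, Akt, pJAK2, JAK2, SOCS3 and PTP1B, with β-actin or GAPDH as loading reference.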

pS-Akt = test: Immunoblotting, U251MG glioma cells; assay type: cell-based, human; conditions: 5 μM
Outline: as §2

MDA-MB-231 cells = test: CyQuant cell proliferation assay; assay type: cell-based, human; conditions: Homo sapiens, MDA-MB-231, 72 h, read-out: IC50 cell proliferation MDA-MB-231
Outline: as §1

Sequence of Stat3:Stat3 (P42227 2-770 limits assumed): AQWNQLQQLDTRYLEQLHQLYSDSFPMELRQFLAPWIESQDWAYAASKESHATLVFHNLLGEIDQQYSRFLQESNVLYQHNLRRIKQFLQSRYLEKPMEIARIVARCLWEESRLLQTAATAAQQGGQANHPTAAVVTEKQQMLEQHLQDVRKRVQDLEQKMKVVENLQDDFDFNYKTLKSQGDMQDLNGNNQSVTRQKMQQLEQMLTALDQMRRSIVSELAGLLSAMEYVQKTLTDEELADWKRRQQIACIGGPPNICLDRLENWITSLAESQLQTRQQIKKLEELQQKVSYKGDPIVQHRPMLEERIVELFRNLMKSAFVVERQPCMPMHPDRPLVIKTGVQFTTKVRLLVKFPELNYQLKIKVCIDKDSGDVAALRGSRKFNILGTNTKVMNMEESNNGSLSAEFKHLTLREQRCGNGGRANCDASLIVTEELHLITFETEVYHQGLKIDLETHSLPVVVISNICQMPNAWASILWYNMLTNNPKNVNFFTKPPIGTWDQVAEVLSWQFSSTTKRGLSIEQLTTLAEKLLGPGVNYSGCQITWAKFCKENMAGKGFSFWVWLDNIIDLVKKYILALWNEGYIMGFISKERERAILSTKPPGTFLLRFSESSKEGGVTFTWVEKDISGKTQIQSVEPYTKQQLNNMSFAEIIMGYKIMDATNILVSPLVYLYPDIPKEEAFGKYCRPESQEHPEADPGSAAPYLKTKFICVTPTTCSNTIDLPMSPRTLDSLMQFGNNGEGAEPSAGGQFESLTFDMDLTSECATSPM

Structure (SMILES): C/C=C(\C)C(=O)OCC1=C2/C(=C\[C@@]3(C)CC[C@](O)(O3)[C@H](C)C[C@@H]2O)OC1=O [Compound 22]
- growth of NIH3T3/v-Src over normal NIH3T3 fibroblasts (NIH3T3/v-Src fibroblasts): preferential inhibition of growth
- IC50 (U373MG cells): 6.6 to 8.2 µM
- U251MG colony formation (U251MG cells [1]): completely inhibited
- effect on EGF-stimulated pStat1 levels (pStat1): no effect
- chromatid structures and sister-chromatids segregation (mitosis) (U251MG cells [2]): caused defects
- inhibition at 5 µM (G12 cells): 25 to 35%
- 3D spheroid growth (G22 cells): decreased 3D spheroid growth
- Stat3:Stat3/DNA-binding activity (complexation), cell-free EMSA (Stat3:Stat3; 5 μM, 30 min pre-incubation, NIH3T3/v-Src nuclear extracts): diminished
- Stat3:Stat3/DNA complexation in the presence of Cys (Stat3:Stat3; in the presence of 50 μM Cys): strongly inhibited
- growth of subcutaneous U251MG xenografts [3]: inhibited growth
- effect on pErk1/2MAPK levels (pErk1/2MAPK): no effects
- effect on pS-Akt levels (pS-Akt): no effects
- IC50 (MDA-MB-231 cells): 5.2 to 9.1 µM

— PMC4834983 (Journal of medicinal chemistry, 2015)
